# Screening results: PubChem, Broad Institute
# Many of the other results were omitted from the sample, so hits are more common in it than they were.
# PGC1a Ac signal: raises PGC1a acetylation signal in U2OS cells; 350,000 compounds, 0.21% hits; activation, % at 15.6 µM; AID 651723; U2OS PGC1a acetylation AlphaScreen, overnight;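 active = every replicate reaching activation of at least 50%, whatever the mean replicate activation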;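 note: hits raise the AlphaScreen acetylation signal above neutral controls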
#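 Test system: U2OS cells expressing flag-PGC1a plus GCN5; Amount: 7000 U2OS cells per well; Compound: single test concentration per compound; Incubation: compound overnight at 37 °C, each detection step 1 h RT; Signal: AlphaScreen lysate read.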
# Active calls of the source: *.
SMILES,PGC1a Ac signal
COc1cccc(/C=N/NC(=O)c2ccc(-n3cnnn3)cc2)c1,84*
COc1cc(C2C(C#N)=C(N)Oc3c2oc(CO)cc3=O)cc(OC)c1OC (centres undefined),102*
O=C(CCCCCCC(=O)Nc1ccccc1)NO,-40
O=C(CCC1CCCCC1)NCc1cccs1,-41
CC(=O)Nc1cccc(-c2ccnc3c2CC(C)(C(=O)Nc2ccc(C(C)C)cc2)O3)c1 (centres undefined),70*
Cc1cccc(-c2ccc3[nH]c4c(c3c2)CCN2C[C@@H]([C@H](C)O)[C@@H](N(C)C(=O)NC3CCCCC3)C[C@@H]42)c1,-40
N#C[C@@H]1[C@H](c2ccccc2C2=CCCCC2)[C@H](CO)N1C(=O)Cc1ccncc1,-45
COc1ccc(-c2onc(C)c2-c2ccc(C(=O)OC(C)C)o2)c(O)c1,-74
CSC1SCC2C(=O)N(C)C(C(C)C)C(=O)OCC(NC(=O)c3cnc4ccccc4n3)C(=O)NC(C)C(=O)N(C)C1C(=O)N(C)C(C(C)C)C(=O)OCC(NC(=O)c1cnc3ccccc3n1)C(=O)NC(C)C(=O)N2C (centres undefined),-39
COc1ccc(-c2ccc(OC)cc2C(=O)O)cc1,70*
Nc1ccc2c(c1)C(=O)C(=O)c1ccccc1-2,-107
CCCCOP(=O)(c1ccc(N(C)C)cc1)C(O)c1ccc(OC)cc1 (centres undefined),-82
CCn1cc([N+](=O)[O-])c(C(=O)NCc2ccc3c(c2)OCO3)n1,-42
O=C(N/N=C/C(Br)=C/c1ccccc1)c1ccccc1F,57*
COc1cccc(N2CCN(c3ncnc4c3[nH]c3ccc(F)cc34)CC2C)c1 (centres undefined),-77
CCCCn1c(=NC(=O)c2cccnc2)c(C(=O)OCC)cc2c(=O)n3ccccc3nc21,115*
Cc1ccc(NC(=O)CN(C)S(=O)(=O)c2cccs2)c(Br)c1,59*
COc1ccc(-n2c(C)c([N+](=O)[O-])c3ccc(O)c(CN(C)C)c32)cc1,-37
CCCN(CCC)CCNC(=O)c1cc2c(=O)n(CC)c3ccccc3c2s1,-43
CN1CCN(C/C(=C2/N=C(c3ccccc3)OC2=O)N(C)C)CC1,-51
Cc1ccccc1S(=O)(=O)NCC[C@@H]1CC[C@H](NC(=O)C2CCOCC2)[C@@H](CO)O1,-45
COc1ccc(/C=N/NC(=O)c2cccnc2)cc1CN1CCOCC1,-42
CO[C@@H]1CN(C)C(=O)c2cc(NC(C)=O)ccc2OC[C@H](C)N(Cc2cc(F)ccc2F)C[C@H]1C,-55
C=C1C(=O)OC2C1CCC(C)=C1C(=O)C3OC3(C)C12 (centres undefined),82*
CCN(CC)C1CC(=O)N(c2ccc(Br)cc2)C1=O (centres undefined),-41
SMILES,PGC1a Ac signal
COc1ccc(C2=NOC(C(=O)Nc3cccnc3)C2)cc1 (centres undefined),64*
Cc1ccc(OCC(=O)N2CC(C)OC(C)C2)c([N+](=O)[O-])n1 (centres undefined),-43
COc1cccc(NC(=O)c2ccccc2-c2ccccc2C(=O)O)c1,-81
O=C(CCC1CCCN(C(=O)c2cc(C3CC3)[nH]n2)C1)N1CCN(c2ccccn2)CC1 (centres undefined),-98
COc1cccc2cc(C(C)N(CCCN3CCOCC3)C(=S)Nc3cc(C)ccc3C)oc12 (centres undefined),-44
O=C(NNS(=O)(=O)c1ccc(F)cc1)c1ccc(S(=O)(=O)N2CCCCC2)cc1,-41
C/C=C/c1ccc2c(c1)O[C@@H](CN(C)C(=O)NC(C)C)[C@H](C)CN([C@H](C)CO)S2(=O)=O,-44
CC(NS(=O)(=O)c1ccccc1Cl)C1CC2CCC1C2 (centres undefined),102*
O=C(Nc1cc(S(=O)(=O)N2CCOCC2)ccc1Cl)c1cc([N+](=O)[O-])ccc1Cl,67*
CCCCSc1ccc(NC(=O)c2cccnc2)cc1,70*
CC(C(=O)N1CCc2ccccc2C1)N(c1ccccc1)S(C)(=O)=O (centres undefined),-51
CNC[C@H]1Oc2ccc(NC(=O)CCN3CCOCC3)cc2C(=O)N([C@H](C)CO)C[C@H]1C,-42
C=CCN1C(=O)N(/C=C/C)c2cccc3cccc1c23,60*
O=C(CSc1c(Cl)cccc1Cl)NC1CCCc2ccccc21 (centres undefined),-43
CCN(CC)CCOc1ccc(/C(=C(/Cl)c2ccccc2)c2ccccc2)cc1,99*
CC1C(=O)NN=C1C(=O)N/N=C\C(Br)=C\c1ccccc1 (centres undefined),404*
O=[N+]([O-])c1ccccc1-c1ccc(C(=S)N2CCN(c3ccccc3)CC2)o1,-41
Cc1cc(/C=C\c2ccc3cc(N(C)C)ccc3[n+]2C)c(C)n1-c1ccccc1,-68
O=C(Nc1cc(C(F)(F)F)ccc1N1CCOCC1)c1ccccc1,63*
CO[C@H]1CN(C)C(=O)c2ccc(NC(=O)C3CCOCC3)cc2OC[C@@H](C)N(C)C[C@@H]1C,-53
CC(C)(O)C#Cc1ccc(C(=O)NC(CCCNC(N)=O)C(=O)O)s1 (centres undefined),-82
Cn1ncc(N=Cc2ccccc2)c1C(N)=O,-48
NNS(=O)(=O)c1ccc(Cc2ncc(C(F)(F)F)cc2Cl)s1,-50
O=C(NC1CCCCC1)C(c1ccc2ncccc2c1)N(Cc1ccc2c(c1)OCO2)C(=O)c1ccc2c(c1)OCCO2 (centres undefined),-96
Cc1no[n+]([O-])c1COc1cccc(/C=N/Nc2nncn2N)c1,-50
SMILES,PGC1a Ac signal
COc1cccc(-c2ccc(C3[C@@H]4CN(Cc5cccc(F)c5)C[C@H]3N4)cc2)c1 (some centres undefined),-97
COc1ccc(NC(=O)C(Cl)=C(Cl)Cl)cn1,101*
Cc1ccccc1NC(=O)CC1c2ccccc2CC(C)(C)N1C (centres undefined),-83
Cc1c(NC(=O)c2ccccc2NS(=O)(=O)c2ccc(Br)cc2)c(=O)n(-c2ccccc2)n1C,-42
CCN(CCCNC(=O)CN(C)S(=O)(=O)c1cccc2nsnc12)c1ccccc1,89*
OC(c1ccc(Cl)cc1Cl)C(Cc1cccnc1)n1cncn1 (centres undefined),59*
Cc1cc(C)c2oc(C(=O)N(Cc3ccccc3)c3ccccn3)cc(=O)c2c1,-46
C[C@@H](C(=O)Nc1cc(C(F)(F)F)ccc1N1CCOCC1)N1C(=O)C2CC=CCC2C1=O (some centres undefined),-41
Fc1ccc(CN(Cc2ccccc2)C(c2cccs2)c2nnnn2C2CCCCC2)cc1 (centres undefined),-42
Cc1nc2ccc(C(=O)Nc3ccccc3Cl)cc2s1,-49
O=C(CCCc1nc(-c2ccccc2Cl)no1)NCc1cccnc1,98*
Cc1cc(C)nc(NC(=O)c2c(-c3ccccc3Cl)noc2C)n1,77*
COc1cccc(N2C(=O)CC(N3CCC(c4nc5ccccc5[nH]4)CC3)C2=O)c1 (centres undefined),58*
CN(C)C(=S)Nc1ccc(Br)c(Cl)c1,-52
COc1cccc(-c2ccc(C3[C@@H]4CN(Cc5ccccn5)C[C@H]3N4)cc2)c1 (some centres undefined),56*
